Results on 20 compounds are retold here after ChEMBL document CHEMBL2331420, “Synthesis, cytotoxicity and antiplasmodial activity of novel ent-kaurane derivatives” (Eur J Med Chem, 2013).

Structures can show the parent of a compound that is named as a salt.

Data set [1] relates to PANC-1. Kind of data set: Growth inhibition against human PANC1 cells after 72 hrs by inverted microscopy. As to conditions: PANC-1, 72 h. Type of data set: functional. The method, boiled down:
(§1)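 Cells seeded at 2×10^4 cells/well in MEM10FCS containing compound at the test concentrations and exposed continuously for 72 h at 37 °C, 10% CO₂, 98% humidity. Untreated control wells were counted daily to confirm exponential growth. Cells were stained with crystal violet and inspected by inverted microscope, and inhibition was judged against controls. GI50 (50% growth inhibition) is the mean of duplicate wells.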

Data set [2] is described as follows: Growth inhibition against human LoVo/DX cells after 72 hrs by inverted microscopy. Type of data set: functional. The method, boiled down: as §1
Data set [3] relates to K562. Kind of data set: Growth inhibition against human K562 cells after 72 hrs by inverted microscopy. The settings on record: K562, 72 h. Type of data set: functional. The method, boiled down: as §1
Data set [4] in a line: Growth inhibition against human IGROV cells after 72 hrs by inverted microscopy. Type of data set: functional. Summed up: as §1
The subject of data set [5] is LoVo. Nature of the data set: Growth inhibition against human LoVo cells after 72 hrs by inverted microscopy. Type of data set: functional. The method, boiled down:
as §1

The test system of data set [6] is HT-29. Kind of data set: Growth inhibition against human HT-29 cells after 72 hrs by inverted microscopy. The settings on record: HT-29, 72 h. Type of data set: functional. The method, boiled down:
as §1

In data set [7] the test system is HeLa. Nature of the data set: Growth inhibition against human HeLa cells after 72 hrs by inverted microscopy. Type of data set: functional. Summed up:
as §1

Data set [8] can be described thus: Growth inhibition against human IGROV-ET cells after 72 hrs by inverted microscopy. Type of data set: functional. The method, boiled down: as §1
The nature of data set [9]: Selectivity index, ratio of CC50 for human HepG2 cells to IC50 for chloroquine-resistant Plasmodium falciparum W2 infected in human erythrocytes. Type of data set: functional. The method, boiled down:
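HepG2 hepatoma cells in RPMI1640 with 5% FBS, 4×10^4 cells/well, allowed 18 h at 37 °C. Four serial dilutions from 1000 µg/mL, final DMSO 0.01%, in triplicate, for 24 h at 37 °C. Cytotoxic concentration taken from the dose–response curve, then divided by the antiplasmodial IC50.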

The subject of data set [10] is Plasmodium falciparum. Nature of the data set: Antiplasmodial activity against chloroquine-resistant Plasmodium falciparum W2 infected in human erythrocytes assessed as inhibition of parasite growth after 24 hrs by [3H]hypoxanthine incorporation assay. Type of data set: functional, organism-based. The method, boiled down: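 Ring-stage parasites, sorbitol-synchronised, in human O-negative erythrocytes in RPMI with 10% human plasma; plated at 1% parasitemia, 1% haematocrit. Compounds diluted from DMSO stocks in hypoxanthine-free medium, final DMSO 0.002%. After 24 h, [3H]-hypoxanthine (0.5 μCi/well) added for another 18 h at 37 °C. Incorporation compared with drug-free controls, IC50 by linear interpolation. Three experiments, each in triplicate.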

Data set [11] in a line: Cytotoxicity against human HepG2 cells after 24 hrs by MTT assay. Type of data set: cell-based. Summed up:
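Hep G2A16 hepatoma cells kept in RPMI1640 with 5% FBS and gentamicin, trypsinised and plated at 4×10^4 cells/well, then left 18 h at 37 °C before dosing. Compounds were given in triplicate at four serial-dilution concentrations starting at 1000 µg/mL, with final DMSO 0.01%, for 24 h at 37 °C. MTT (6 mg/mL in PBS) was added for 1 h 30 min, solubilised in DMSO and read at 570 nm. Cytotoxic concentration was taken from the dose–response curve.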

The term GI50 denotes the concentration that inhibits growth by half. Lower therefore signals greater sensitivity of the cells. In the case of `C[C@@]1(C(=O)O)CCC[C@@]2(C)C3=CC[C@H]4C[C@@]3(CC[C@H]12)C[C@]41CO1`, the GI50 in data set [1], in data set [2], in data set [3], in [4], in [5] and in data set [6] was greater than 9.48 µM throughout. The GI50 in data set [7] and in data set [8] was greater than 9.48 µM throughout.
As usually defined, the IC50 is the concentration that gives 50% inhibition. As usually defined, the CC50 is the concentration at which the toxic effect on the cells reaches its halfway point. Lower therefore signals harm at low concentration. With `C=C1C[C@@]23CC[C@H]4[C@@](C)(CCC[C@@]4(C)C(=O)OC)[C@@H]2CC[C@H]1C3`, the concentration for 50% growth inhibition (GI50) in data set [1] was greater than 9.48 µM; in [2] it was greater than 9.48 µM; in data set [3] it was greater than 9.48 µM; in data set [4], 8.44 µM; in [5], greater than 9.48 µM; in [6], greater than 9.48 µM. Also, the concentration for 50% growth inhibition (GI50) in data set [7] and in data set [8] was greater than 9.48 µM in each case. Further, in data set [9], the “Ratio CC50/IC50” value was determined as 3.9. For the same compound, in [10], the IC50 is 8.2 µM. This compound also gave a CC50 at 24 h in data set [11] of 32.2 µM.
As for `COC(=O)[C@]1(C)CCC[C@@]2(C)[C@@H]3[C@@H](O)C[C@H]4C[C@@]3(CC[C@@H]21)C[C@@H]4CO`, the GI50 in data set [1], in data set [2], in data set [3], in data set [4], in [5] and in data set [6] was greater than 8.56 µM each time. Moreover, the GI50 in data set [7] and in [8] was greater than 8.56 µM throughout. Besides, the IC50 in [10] is greater than 143 µM.
As for `C=C1[C@H]2CC[C@H]3[C@]4(C)CCC[C@@](C)(C(=O)OC)[C@H]4CC[C@]3(C2)[C@H]1O`, the GI50 in data set [1] was greater than 9.02 µM; in [2], greater than 9.02 µM; in data set [3] it was greater than 9.02 µM; in [4], 7.52 µM; in [5], 8.21 µM; in [6] it was 7.4 µM. Besides, the GI50 in [7] was 7.04 µM; in [8] it was greater than 9.02 µM. Besides, the IC50 in data set [10] came to 8.4 µM.
In the case of `C=C1C[C@@]23CC[C@H]4[C@@](C)(CCC[C@@]4(C)C(=O)O)[C@@H]2CC[C@@H]1C3` [KAURENOIC ACID], the GI50 in [1], in [2], in data set [3], in data set [4], in [5] and in data set [6] was greater than 9.92 µM throughout. Besides, the GI50 in [7] and in data set [8] was greater than 9.92 µM each time. Further, the “Ratio CC50/IC50” value in data set [9] amounted to 9.1. The IC50 in [10] is 21.1 µM. Also, the CC50 at 24 h in data set [11] was determined as 192 µM.
For `COC(=O)[C@]1(C)CCC[C@@]2(C)[C@@H]3CC[C@H]4C[C@@]3(CC[C@@H]21)C[C@@H]4C(=O)O`, in [10], the IC50 was greater than 144 µM.
As to `COC(=O)[C@]1(C)CCC[C@@]2(C)[C@@H]3[C@H](O)C[C@H]4C[C@@]3(CC[C@@H]21)C[C@@H]4CO`, the GI50 in [1], in data set [2], in data set [3], in data set [4], in [5] and in data set [6] was greater than 8.56 µM each time. In addition, the GI50 in data set [7] and in [8] was greater than 8.56 µM each time. In data set [10], the IC50 is greater than 143 µM.
For `COC(=O)[C@]1(C)CCC[C@]2(C)[C@@H]1CC[C@@]13C[C@H](C[C@H]4O[C@]412)[C@@]1(CO1)C3`, the GI50 in [1], in data set [2], in data set [3], in data set [4], in data set [5] and in data set [6] was greater than 8.66 µM throughout. Besides, the GI50 in data set [7] and in [8] was greater than 8.66 µM each time. The “Ratio CC50/IC50” value in data set [9] was found to be 119.1. Also, the IC50 in data set [10] turned out to be 10.4 µM. This compound also gave a CC50 at 24 h in [11] of 1240 µM.
Take `C[C@@]1(C(=O)O)CCC[C@@]2(C)C3=CC[C@@H]4C[C@@]3(CC[C@H]12)CC4=O`: in data set [10], the IC50 is greater than 157 µM.
With `COC(=O)[C@]1(C)CCC[C@@]2(C)C3=CC[C@H]4C[C@@]3(CC[C@H]12)CC4CO` (mixture of isomers), the GI50 in data set [1], in [2], in [3], in [4], in data set [5] and in data set [6] was greater than 9.02 µM in each case. The GI50 in [7] and in data set [8] was greater than 9.02 µM in each case. In data set [10], the half-inhibitory concentration (IC50) amounted to 33.1 µM.
`CCN(CC)CCCC(C)Nc1ccnc2cc(Cl)ccc12` (stereo not given) [CHLOROQUINE] showed a CC50 at 24 h in data set [11] of 504 µM.
`COC(=O)[C@]1(C)CCC[C@@]2(C)[C@@H]3CC[C@H]4C[C@@]3(CC[C@@H]21)C[C@@H]4C1NCCCN1`: the IC50 in data set [10] worked out at 5.4 µM.
As to `COC(=O)[C@]1(C)CCC[C@@]2(C)[C@@H]3CC[C@@H]4C[C@@]3(CC[C@@H]21)C[C@@H]4CO`, the 50% growth inhibitory concentration (GI50) in data set [1], in data set [2], in data set [3], in data set [4], in [5] and in data set [6] was greater than 9.02 µM throughout. Moreover, the GI50 in data set [7] was greater than 9.02 µM; in [8], 7.23 µM.
For `COC(=O)[C@]1(C)CCC[C@@]2(C)[C@@H]3CC[C@H]4C[C@@]3(CC[C@@H]21)[C@@H](O)[C@@H]4C`, the GI50 in data set [1] is greater than 9.02 µM; in data set [2], greater than 9.02 µM; in data set [3], greater than 9.02 µM; in data set [4], 8.34 µM; in [5], greater than 9.02 µM; in [6] it was greater than 9.02 µM. In addition, the GI50 in [7] and in data set [8] was greater than 9.02 µM each time. Also, the IC50 in data set [10] stood at 34.7 µM.
As to `COc1cccc2c1C(=O)c1c(O)c3c(c(O)c1C2=O)C[C@@](O)(C(=O)CO)C[C@@H]3O[C@H]1C[C@H](N)[C@H](O)[C@H](C)O1` [DOXORUBICIN HYDROCHLORIDE], the concentration for 50% growth inhibition (GI50) in [1] is 0.24 µM; in [2], 2.21 µM; in [3] it was 0.17 µM; in data set [4] it was 0.11 µM; in data set [5] it was 0.24 µM; in data set [6] it was 0.15 µM. In addition, the concentration for 50% growth inhibition (GI50) in data set [7] is 0.17 µM; in data set [8], 6.17 µM.
With `COC(=O)[C@]1(C)CCC[C@@]2(C)[C@@H]3CC[C@H]4C[C@]3(C=C4C)CC[C@@H]21`, the GI50 in [1], in data set [2], in data set [3], in data set [4], in [5] and in [6] was greater than 9.48 µM each time. The GI50 in data set [7] and in data set [8] was greater than 9.48 µM each time. Further, in data set [9], the “Ratio CC50/IC50” value was 5.1. Besides, in data set [10], the IC50 worked out at 8.8 µM. For the same compound, the CC50 at 24 h in data set [11] stood at 44.9 µM.
For `COC(=O)[C@]1(C)CCC[C@@]2(C)[C@@H]3CC[C@H]4C[C@@]3(CC[C@@H]21)C[C@@H]4C=O`, the GI50 is greater than 9.02 µM in data set [1]; greater than 9.02 µM in data set [2]; 8.18 µM in data set [3]; greater than 9.02 µM in data set [4]; 8.69 µM in [5]; greater than 9.02 µM in data set [6]. Besides, the GI50 in [7] and in data set [8] was greater than 9.02 µM throughout.
On to `COC(=O)[C@]1(C)CCC[C@@]2(C)[C@@H]3CC[C@H]4C[C@@]3(CC[C@@H]21)C[C@]41CO1`, for which the concentration for 50% growth inhibition (GI50) in data set [1], in [2], in data set [3], in data set [4], in data set [5] and in data set [6] was greater than 9.02 µM each time. For the same compound, the GI50 in data set [7] and in data set [8] was greater than 9.02 µM throughout. Moreover, the “Ratio CC50/IC50” value in data set [9] amounted to 11.5. In addition, in [10], the IC50 turned out to be 9.6 µM. The compound also showed a CC50 at 24 h in data set [11] of 111 µM.
Regarding `C=C1C[C@@]23CC[C@@H]4[C@](C)(C(=O)O)CCC[C@@]4(C)C2=CC[C@@H]1C3` [GRANDIFLORENIC ACID], in data set [10], the IC50 worked out at 23.3 µM.
`COC(=O)[C@]1(C)CCC[C@@]2(C)[C@@H]3CC[C@H]4C[C@@]3(CC[C@@H]21)C[C@H]4C=O`: the GI50 in [1], in [2], in [3], in data set [4], in data set [5] and in [6] was greater than 9.02 µM throughout. For the same compound, the GI50 in [7] and in [8] was greater than 9.02 µM each time.
